Test results taken from ChEMBL document CHEMBL4364350, “Use of a fluorescence assay to determine relative affinities of semisynthetic aminoglycosides to small RNAs representing bacterial and mitochondrial A sites” (Bioorg Med Chem, 2019).
≈ marks a conversion by molar mass, not a printed value.

Legend:
Escherichia coli [1] = experiment: Potency index, ratio of paromomycin Kd to compound Kd for 5'-fluorescein-tagged Escherichia coli ribosomal A site wt-bac duplex RNA incubated for 2 mins by fluorescence spectrophotometric analysis
Bacterial 70S ribosome = experiment: Anti-ribosomal activity against bacterial 70S hybrid ribosomes assessed as inhibition of cell-free translation incubated for 35 mins by dual luciferase reporter assay; type: subcellular, Bacteria
[2] = Binding affinity to 5'-fluorescein-tagged human mitochondrial ribosome A site mutant duplex RNA incubated for 2 mins by fluorescence spectrophotometry analysis
Method in brief: (§1)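 The 5'-fluorescein-labelled strand was set to 1 μM in binding buffer (10 mM HEPES pH 7.4, 150 mM NaCl, 3 mM Na2EDTA). The complementary strand was annealed at 95 °C for 1 min, then cooled slowly overnight. Aminoglycoside was added in 12–15 aliquots of 2 μL, each followed by 2 min incubation. Excitation 490 nm; 520 nm emission was volume-corrected. Fraction bound was fitted to a quadratic equation for apparent Kd, from three independent trials.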

[3] = Anti-ribosomal activity against human-bacterial hybrid ribosome containing human mitochondrial ribosome A site harboring wild type 12s rRNA assessed as inhibition of cell-free translation by dual luciferase reporter assay
[4] = Binding affinity to 5'-fluorescein-tagged human mitochondrial ribosomal A site wt-duplex RNA incubated for 2 mins by fluorescence spectrophotometric analysis; method in brief: as §1
[5] = Anti-ribosomal activity against human-bacterial hybrid ribosome containing human mitochondrial ribosome A site harboring A1555G mutant 12s rRNA assessed as inhibition of cell-free translation by dual luciferase reporter assay
Escherichia coli [6] = experiment: Antibacterial activity against Escherichia coli AG001 incubated for overnight by broth microdilution assay; type: functional
[7] = Selectivity ratio of IC50 for anti-ribosomal activity against human-bacterial hybrid ribosome containing human mitochondrial ribosome A site harboring A1555G mutant 12s rRNA to IC50 for anti-ribosomal activity against bacterial 70S hybrid ribosomes
[8] = Binding affinity to 5'-fluorescein-tagged Escherichia coli ribosomal A site wt-bac duplex RNA incubated for 2 mins by fluorescence spectrophotometric analysis; method in brief: as §1
[9] = test system: human mitochondrial ribosome A site (mutant) RNA; experiment: Selectivity ratio of Kd for 5'-fluorescein-tagged human mitochondrial ribosome A site mutant duplex RNA to Kd for 5'-fluorescein-tagged Escherichia coli ribosomal A site wt-bac duplex RNA; type: toxicity
[10] = test system: human mitochondrial ribosomal A site (wild type) RNA; experiment: Selectivity ratio of Kd for 5'-fluorescein-tagged human mitochondrial ribosomal A site wt-duplex RNA to Kd for 5'-fluorescein-tagged Escherichia coli ribosomal A site wt-bac duplex RNA; type: toxicity
[11] = Selectivity ratio of IC50 for anti-ribosomal activity against human-bacterial hybrid ribosome containing human mitochondrial ribosome A site harboring wild type 12s rRNA to IC50 for anti-ribosomal activity against bacterial 70S hybrid ribosomes
Escherichia coli [12] = experiment: Binding affinity to 5'-fluorescein-tagged Escherichia coli ribosomal A site wt-bac duplex RNA assessed as conformational change in RNA by measuring decrease in fluorescence intensity incubated for 2 mins by fluorescence spectrophotometric analysis; method in brief: as §1
[13] = Binding affinity to 5'-fluorescein-tagged bacterial ribosomal A site 27-nucleotide hairpin RNA construct by fluorescence analysis; parameters: species or system Bacteria

SMILES | Ratio (Escherichia coli [1]) | IC50 (Bacterial 70S ribosome) [nM] | Kd [2] [nM] | IC50 [3] [µg/mL] | Kd [4] [nM] | IC50 [5] [µg/mL] | MIC (Escherichia coli [6]) [µg/mL] | Ratio IC50 [7] | Kd [8] [nM] | selectivity ratio [9] | selectivity ratio [10] | Ratio IC50 [11] | inhibition (Escherichia coli [12]) [%] | Kd [13] [nM]
CCC[C@H]1[C@H](O)[C@@H](N)[C@@H](O[C@H]2[C@H](O[C@@H]3O[C@H](CO)[C@@H](O[C@H]4O[C@@H](CN)[C@@H](O)[C@H](O)[C@H]4N)[C@H]3O)[C@@H](O)[C@H](N)C[C@@H]2N)O[C@@H]1CO | 2.5 | 46.7 | 5800 | 167 (≈ 260 µM) | 26900 | 51 (≈ 79.5 µM) | 2 (≈ 3.12 µM) | 1730 | 2 | 2900 | 13400 | 5570 | – | –
CCO[C@H]1[C@H](O)[C@@H](N)[C@@H](O[C@H]2[C@H](O[C@@H]3O[C@H](CO)[C@@H](O[C@H]4O[C@@H](CN)[C@@H](O)[C@H](O)[C@H]4N)[C@H]3O)[C@@H](O)[C@H](N)C[C@@H]2N)O[C@@H]1CO | – | 124 | 8600 | 97 (≈ 151 µM) | 12800 | 120 (≈ 186 µM) | 16 (≈ 24.9 µM) | 1500 | 30 | 287 | 427 | 1210 | – | –
NC[C@@H]1O[C@H](O[C@H]2[C@@H](O)[C@H](O[C@@H]3[C@@H](O)[C@H](N)C[C@H](N)[C@H]3O[C@H]3O[C@H](CO)[C@@H](O)[C@H](O)[C@H]3N)O[C@@H]2CO)[C@H](N)[C@@H](O)[C@@H]1O [PAROMOMYCIN] | – | – | 2800 | 51 (≈ 82.8 µM) | 6500 | 6 (≈ 9.75 µM) | 4 (≈ 6.5 µM) | 200 | 5 | 560 | 1300 | 1700 | – | –
NC[C@@H]1O[C@H](O[C@H]2[C@@H](O)[C@H](O[C@@H]3[C@@H](O)[C@H](N)C[C@H](N)[C@H]3O[C@H]3O[C@H](CN)[C@@H](O)[C@H](O)[C@H]3N)O[C@@H]2CO)[C@H](N)[C@@H](O)[C@@H]1O [FRAMYCETIN] | – | – | 100 | – | 1100 | – | – | 20 | 1 | 100 | 1100 | 200 | 20 | 5
